In the library only some 5.8% were active in any assay of this set; here they are far more common.
KCC2 mod = modulators of human KCC2 chloride dependent transport. AID 1456. B-score of Tl+ flux slope (higher = more flux/activation; lower = inhibition) at 10 µM. Q9H2X9. actives 2.2% (n = 190,000). KCC2 cells, thallium flux FluoZin-2 fluorescence;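 active = thallium flux slope and its plate-corrected score both differing from the plate sample mean at a set confidence after two filtering rounds, in either direction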;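 also: slope of fluorescence scaled to starting intensity during 10 to 20 s after thallium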
14-3-3 Bad PPI = disrupts binding of bovine 14-3-3 zeta to phospho-Bad peptide; TR-FRET 14-3-3zeta/Dy647-pBad peptide displacement, 1 h; inhibition, % at 21.7 µM; AID 781; P63103; actives 0.71% (n = 220,000);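 active = inhibition above about 70%, limit read from the data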
Target sequence (P63103 whole entry, looked up): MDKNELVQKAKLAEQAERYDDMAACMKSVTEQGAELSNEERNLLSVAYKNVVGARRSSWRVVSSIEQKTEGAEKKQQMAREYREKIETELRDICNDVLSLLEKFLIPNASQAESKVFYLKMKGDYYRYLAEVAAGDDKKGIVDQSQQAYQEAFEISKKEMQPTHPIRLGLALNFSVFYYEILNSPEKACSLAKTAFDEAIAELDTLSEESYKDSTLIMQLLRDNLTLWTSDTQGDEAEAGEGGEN
ROMK mod = modulates human ROMK potassium channel activity. actives 2% (n = 130,000). B-score at 10 µM. Tet-inducible ROMK, thallium flux fluorescence; actives lie on both sides;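 active = signal ratio slope over the read window, or its plate-corrected B-score, at least 3 SD from the plate mean, either direction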;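 also: B-score of the F/F0 ratio slope over 7 to 12 s after thallium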
RBBP9 inhibitor = inhibitors of human serine hydrolase RBBP9; recombinant RBBP9, FP-Rh probe fluorescence polarization; inhibition, % at 7.94 µM; actives 0.2% (n = 220,000); AID 1515;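 active = inhibition above the campaign mean of all tested compounds plus 3 SD, cut at about 14% in these data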
Target sequence (O75884 whole entry, looked up): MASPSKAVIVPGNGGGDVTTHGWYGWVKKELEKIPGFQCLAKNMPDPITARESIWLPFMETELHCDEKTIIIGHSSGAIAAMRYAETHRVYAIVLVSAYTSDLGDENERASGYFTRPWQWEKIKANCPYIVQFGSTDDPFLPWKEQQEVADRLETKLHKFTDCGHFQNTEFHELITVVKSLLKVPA
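Test system: recombinant human RBBP9; Timing: 30 min then 45 min, 25 °C; Detection: fluorescence polarization; Control set: RBBP9 with DMSO as uninhibited control, no-protein wells as full inhibition; Compound dosing: one concentration, 7.94 µM nominal, 0.794% DMSO; Probe or stimulus: FP-Rh activity-based probe, 375 nM before mixing.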
p47phox inh = blocks human p47phox regulatory protein of NADPH oxidases; P14598; p47phox/p22phox peptide binding, fluorescence polarization, 2 h; inhibition, % at 24.7 µM; actives 0.53% (n = 220,000);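 active = inhibition above about 30%, limit read from the data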
WT yeast gro inh = growth inhibition of WT yeast, mitochondrial fusion screen; mitochondrial fusion phenotypic screen, WT strain; inhibition, % at 10 µM; actives 2.1% (n = 190,000); AID 1362; in the data active = inhibition above about 58%; tested in S. cerevisiae
Numbers stand for hits; n = inactive; x = no result shown; + = active, no number.

SMILES	KCC2 mod	14-3-3 Bad PPI	ROMK mod	RBBP9 inhibitor	p47phox inh	WT yeast gro inh
C/C(=N\NC(=O)Cc1ccccc1)c1cccs1	n	n	n	n	n	n
CC1=CC(C)(C)N(S(=O)(=O)c2ccc(F)cc2)c2ccc(C)cc21	n	n	n	n	n	81
CN(C)c1cc[n+](CC(=O)c2ccc(OC(F)F)cc2)cc1	n	n	x	n	n	x
CN(C)c1ccc2nc3ccc(=[N+](C)C)cc-3sc2c1	n	n	n	n	+	n
CN(C(=O)N1CCN(S(=O)(=O)c2ccccc2)CC1)c1ccccc1	n	n	n	n	n	n
O=C(COC(=O)C1COc2ccccc2O1)NC(=O)Nc1ccc2c(c1)OCCO2 (stereo unspecified)	x	n	n	n	n	99
O=C1c2cccc3cccc(c23)C(=O)N1CCN1CCN(C(=S)Nc2ccc(Cl)cc2)CC1	n	n	x	n	32	n
CC1(C)CCN(Cc2ccccc2)C1CC#N (stereo unspecified)	x	71	n	n	n	n
COc1ccccc1N=c1scc(-c2ccc3c(c2)NC(=O)CO3)n1CC1CCCO1 (stereo unspecified)	n	n	n	n	n	n
CC(C)c1ccc(C(=O)NCCCN(C)C)cc1	n	n	n	n	n	n
COc1ccc(-n2cccc2/C=C2\C(=N)N3N=C(c4ccco4)SC3=NC2=O)cc1	n	82	n	n	n	n
NC(=S)N/N=C/c1ccc(-c2cc(Cl)ccc2Cl)o1	n	n	n	n	n	72
O=C(Nc1cccc(F)c1)N(Cc1ccc(Cl)cc1)CC(O)C(F)(F)F (stereo unspecified)	n	n	x	n	n	71
Cc1ccccc1C(=O)N=c1sccn1C	n	n	n	n	110	n
CCN(CC)S(=O)(=O)c1ccc(NC(=O)COC(=O)c2ccc(NC(=O)CC#N)cc2)cc1	n	n	n	n	n	n
COc1cccc(-c2cc(C(=O)Nc3ccc4c(c3)OCCO4)c3ccccc3n2)c1	n	n	x	n	n	n
Cc1ccc(N=C2S/C(=C\c3cn(CC(=O)O)c4ccccc34)C(=O)N2C)cc1	n	n	n	n	n	n
COc1cccc(N(C(=O)CCl)C(C(=O)NCCc2ccccc2)c2cccs2)c1 (stereo unspecified)	n	n	n	n	n	n
Nc1ccc2nc(CN3CCOCC3)[nH]c2c1	n	91	n	n	n	66
Cc1scc(C(=O)N/N=C/c2ccc(OC(C)C)cc2)c1C	n	n	n	n	n	n
CC(C)CNS(=O)(=O)c1ccc(S(=O)(=O)N2CCCN(Cc3ccccc3)C2)cc1	n	n	x	n	n	83
Cc1onc(NC(=O)c2ccc(Cl)cc2Cl)c1Br	n	n	n	n	n	n
CCOC(=O)CCc1c(C)c2ccc(OCc3cc([N+](=O)[O-])ccc3OC)c(C)c2oc1=O	n	n	x	n	30	n
CNC(=O)CSc1nnc(-c2ccccc2)n1C	n	n	n	n	n	n
CN1CCC(Oc2ccccc2Sc2ccccc2)CC1	n	n	n	n	n	n
SMILES	KCC2 mod	14-3-3 Bad PPI	ROMK mod	RBBP9 inhibitor	p47phox inh	WT yeast gro inh
O=C(COC(=O)CC(c1ccccc1)c1ccccc1)Nc1ccc(F)c(F)c1	n	n	n	n	n	59
CN(C)c1nc(-c2ccccn2)nnc1-c1ccccc1	x	n	n	n	n	61
O=c1c(-c2ccco2)[n+]([O-])c2ccccc2n1OCc1c(F)cccc1F	n	n	n	n	n	x
O=Cc1[nH]c2ccccc2c1N(C(=O)CCl)c1ccc([N+](=O)[O-])cc1	n	n	-2	n	n	x
COc1ccc(C(=O)NC(=S)Nc2ccc(Cc3ccncc3)cc2)cc1	n	81	x	n	n	n
Cc1cccc(Cn2cc(/C=C/[N+](=O)[O-])c3ccccc32)c1	n	n	n	n	n	n
O=C(NC1CCCCCC1)C(=S)NCc1ccccc1	n	n	n	n	n	73
Clc1ccc(CNC2CCCC2)c(Cl)c1	n	n	n	n	n	n
CCc1ccc(Nc2nc3ccccc3c(=O)s2)cc1	7.5	n	n	n	n	n
CC(NC(=O)C(c1ccccc1)c1ccccc1)C(=O)N1CCCCC1 (stereo unspecified)	n	n	n	n	n	n

Assay outcomes (PubChem BioAssay)
